Results pooled from the literature.
Each line is one published result; the experiments were not run side by side.

Structure (SMILES) | test system | setting | half-life [h]
COc1ccc(NC(=O)N2CCCCN3[C@H](COCCC(=O)O)[C@H](c4ccc(C#Cc5ccccc5)cc4)[C@@H]3C2)cc1 | mouse, plasma | intravenous | 2
CN(C)C/C=C/C(=O)Nc1ccc(O[C@@H]2CCC[C@@H](Nc3ncc(Cl)c(-c4c[nH]c5ccccc45)n3)C2)cc1 | male Swiss mouse, plasma | intravenous, 3 mg/kg | 2.25
O=C(Nc1nc(-c2ccc(O)c(O)c2)c(-c2ccccc2)s1)c1ccc(O)c(O)c1 | female nude mouse, plasma | oral, 800 mg/kg | 10
CCc1cc(C(=O)NC)c2nccc(N3CCc4c(cc(Cn5ccnc5)cc4-c4cn(C)nc4C(F)(F)F)C3=O)c2c1 | male CD-1 mouse, plasma | intravenous, 3 mg/kg | 0.8
NCC1CCN(c2nc(-c3ccncc3)nc3sc4c(c23)CCCC4)CC1 | female CD-1 mouse, plasma | oral, 20 mg/kg | 7.8
COc1ccc([C@@]23Oc4cc(OC)cc(OC)c4[C@]2(O)[C@H](O)[C@H](C(=O)N(C)C)[C@H]3c2ccccc2)cc1 | mouse, plasma | intravenous, 5 mg/kg | 1.5
COc1nc(-c2cc(C)c(N[C@@H](C)c3ccc(F)cc3)nn2)ccc1-n1cnc(C)c1 | male CD-1 mouse, plasma | intravenous, 1 mg/kg, single dose | 2.93
CCc1cc(OC)c2nccc(N3CCc4c(cc(Cn5ccnc5)cc4-c4cn(C)nc4C(F)(F)F)C3=O)c2c1 | male CD-1 mouse, plasma | oral, 50 mg/kg | 1.1
Oc1nc2nonc2cc1Nc1c(F)c(F)c(C(F)(F)F)c(F)c1F | male C57BL/6 mouse, plasma | oral, 10 mg/kg | > 15
COc1nc(-c2cc(C)c(N[C@@H](C)c3c(F)cc(F)cc3F)nn2)ccc1-n1cnc(C)c1 | male CD-1 mouse, plasma | intravenous, 1 mg/kg, single dose | 3.1
COc1ccc(C(O)COc2ccc(-c3csc(-c4ccc(OCC(O)c5ccc(OC)c(OC)c5)cc4)n3)cc2)cc1OC (centres unmarked) | C57BL/6 mouse, plasma | intravenous, 3 mg/kg | 3
CC[C@H](C)[C@@H]1NC(=O)[C@@](C)(NC(=O)[C@H](CCCNC(=N)N)NC(=O)[C@H](CC(C)C)NC(=O)[C@@H](NC(=O)[C@H](CCC(N)=O)NC(=O)[C@H](CC(C)C)NC(C)=O)[C@@H](C)O)CCCC=CCCC[C@@](C)(C(=O)N[C@@H](CC(C)C)C(=O)N[C@@H](Cc2ccc3ccccc3c2)C(N)=O)NC(=O)[C@H](CCCNC(=N)N)NC(=O)[C@H](CCC(N)=O)NC1=O | male BALB/c mouse, plasma | intravenous, 15 mg/kg | 1.8
CN1CCC[C@H](CN2c3ccccc3Sc3ccccc32)C1.Cl | mouse, plasma | oral, 64 mg/kg, single dose | 4.37
Cc1noc(-c2ccc(CSCCC(=O)O)cc2)c1NC(=O)O[C@H](C)c1ccccc1Cl | mouse, plasma | intravenous, 5 mg/kg | 0.49
CC(C)Oc1c(NC(=O)c2ccc(NC(=O)[C@H](CC(N)=O)NC(=O)c3ccc(NC(=O)c4ccc(C#N)cc4)cc3)cc2)ccc(C(=O)Nc2ccc(C(=O)O)cc2)c1O | male CD-1 mouse, plasma | intravenous, 5 mg/kg, single dose | 0.98
Cn1cnc2c(F)c(Nc3ccc(Br)cc3Cl)c(C(=O)NOCCO)cc21 | nude mouse, liver | oral, 5 mg/kg, single dose, tumour-bearing | 3.5

Structure (SMILES) | test system | setting | half-life [h]
COc1ccc2nccc(N3CCc4c(cc(Cn5ccnc5)cc4-c4cn(C)nc4C(F)(F)F)C3=O)c2c1 | male CD-1 mouse, plasma | oral, 50 mg/kg | 0.8
CNC(=O)[C@H](Cc1c[nH]cn1)NC(=O)CN(CCCc1ccccc1)CC(=O)O | male C57BL/6 mouse, plasma | intraperitoneal, 30 mg/kg | 0.15
CNC(=O)c1ccccc1Nc1cc(Nc2cc(C)c(C3CCN(CCCCCCNC(=O)COc4cccc5c4C(=O)N(C4CCC(=O)NC4=O)C5=O)CC3)cc2OC(C)C)ncc1C(F)(F)F (centres unmarked) | male Swiss mouse, plasma | intraperitoneal, 10 mg/kg | 6.1
CNC(=O)c1cc(OC)cc2c(N3CCc4c(cc(Cn5ccnc5)cc4-c4cn(C)nc4C(F)(F)F)C3=O)ccnc12 | male CD-1 mouse, plasma | intravenous, 3 mg/kg | 1.1
COc1cc2c(Nc3ccc(Cl)c(Cl)c3F)ncnc2cc1OC[C@@H]1C[C@@H]2CN(C)C[C@@H]2C1 | FVB mouse, plasma | oral, 70 mg/kg, single dose | 14
Cc1ccc2cncc(N3CCc4c(cc(Cn5ccnc5)cc4-c4cn(C)nc4C(F)(F)F)C3=O)c2c1 | male CD-1 mouse, plasma | oral, 50 mg/kg | 2
CC=Cc1ccc(O)c(OC)c1 | mouse, brain | intranasal, 100 mg/kg | 0.294
Cc1noc([C@H](Cc2c[nH]cn2)NC(=O)CN(CCCc2ccccc2)CC(=O)O)n1 | male C57BL/6 mouse, plasma | intraperitoneal, 30 mg/kg | 0.233
OC[C@H]1O[C@@H](c2ccc(Cl)c(Cc3ccc(O[C@H]4CCOC4)cc3)c2)[C@H](O)[C@@H](O)[C@@H]1O | CD-1 mouse, plasma | intravenous, 5 mg/kg | 0.16
CC(C)(C)c1ccc(O)c(CN(Cc2cc(C(C)(C)C)ccc2O)C2CCC(NC(N)=O)CC2)c1 (centres unmarked) | male C57BL/6 mouse, plasma | intraperitoneal, 25 mg/kg, single dose | 2.4
COc1cc(OC)c2nccc(N3CCc4c(cc(Cn5ccnc5)cc4-c4cn(C)nc4C(F)(F)F)C3=O)c2c1 | male CD-1 mouse, plasma | oral, 50 mg/kg | 0.7
CCc1ccc(Cc2cc([C@@H]3O[C@H](CO)[C@@H](O)[C@H](O)[C@H]3O)cc3c2CCC3)cc1 | male C57BL/6 mouse, plasma | intravenous, 1 mg/kg | 2.9
Cc1nc(-c2cnc(NC(C)C)n(C)c2=O)ccc1Oc1ccnc(-c2cnn(C)c2)c1 | female mouse, plasma | oral, 15 mg/kg, single dose | 6.85
Cc1cc(Nc2ccc(S(F)(F)(F)(F)F)cc2)n2ncnc2n1 | male Swiss mouse, plasma | oral, 100 mg/kg, single dose | 14
COc1ccc2c3c1O[C@H]1C[C@@H](OC(=O)c4ccccc4)C=C[C@@]31CCN(C)C2 | mouse, blood | intravenous, 3 mg/kg | 0.48
CNC(=O)c1cc(Oc2ccc(NC(=O)Nc3ccc(Cl)c(C(F)(F)F)c3)c(F)c2)ccn1 | male mouse, plasma | oral, 10 mg/kg, single dose | 14.9
